Laboratory results as given in PMC6774440 (Journal of molecular recognition : JMR, 2018).

Test system: T10
Format: binding, llama
Conditions: cross-reactivity = IC50(TCC)/IC50(cross reacting compound) × 100; nanobody T10
Method in brief: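 Wild-type T10 (synthetic gene, pET28a(+), ompA leader, C-terminal His6/HA tags) expressed in BL21(DE3) (10 µM IPTG, 16 h, 15 °C), purified by Ni-NTA. Checkerboard-optimized TCC-BSA coat (4 h RT), 1% BSA block. Nanobody competed with serial dilutions of TCC (0–1 ug/mL) or related compounds, 1 h RT. Detection: anti-HA-peroxidase, TMB (pH 5.5, 10 min), A450.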

Molecule | CR (%) T10
O=C(Nc1ccc(Cl)cc1)Nc1ccc(Cl)c(C(F)(F)F)c1 [3-Trifluoromethyl-4,4′-dichlorocarbanilide] | 15%
Oc1cc(Cl)ccc1Oc1ccc(Cl)cc1Cl [Triclosan] | 0.9%
CC(=O)N1CCC(NC(=O)Nc2ccc(OC(F)(F)F)cc2)CC1 [sEHi, #1555] | 0.9%
O=C(Nc1ccc(Cl)cc1)Nc1ccc(Cl)cc1 [4,4’-Dichlorocarbanilide] | 100%
CS(=O)(=O)N1CCC(NC(=O)Nc2ccc(OC(F)(F)F)cc2)CC1 [sEHi, #1709] | 1.5%
Dinuron | ≤1%
O=C(Nc1ccc(Cl)cc1)Nc1ccc(Cl)c(Cl)c1 [TCC, 3-(4-chlorophenyl)-1-(3,4-dichlorophenyl)urea] | 100%
O=C(Nc1ccc(Cl)c(Cl)c1)Nc1ccc(Cl)cc1O [2’-OH TCC] | 15%
O=C(Nc1ccccc1)Nc1ccccc1 [Carbanilide] | 8.8%
